Data taken from paper PMC4948641 (ChemMedChem, 2015).
Values joined by “and” are separate entries in the source; they are usually repeats but may differ in a detail not shown here. Equal entries are not always repeated.

Experiments:
[1] = system: mitochondrial permeability transition pore (PTP); assay: Ca2+-induced mitochondrial swelling assay; type: biochemical; conditions: read-out: mitochondrial swelling EC50; isolated mouse liver mitochondria; 50 μM Ca2+
How it was run: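 Mitochondria isolated from mouse liver take up 50 μM Ca2+ to trigger pore-dependent swelling. Swelling is followed across a range of test compound concentrations. Data are the average ± SEM of ≥ 4 experiments.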

IMM potential = assay: Rhodamine 123 uptake counterscreen; type: biochemical; conditions: read-out: Rh123 uptake EC50, isolated mouse liver mitochondria
How it was run: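 Isolated mouse liver mitochondria took up rhodamine 123 as a read-out of inner-membrane potential. The test compound was applied in a concentration series, and interference with Rh123 uptake was recorded. Values are the average ± SEM of ≥4 experiments.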

[2] = system: mitochondrial permeability transition pore (PTP); assay: Ca2+ retention capacity; type: biochemical; conditions: isolated mouse liver mitochondria
How it was run: (§1)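 Isolated mouse liver mitochondria from wild-type or CyPD-knockout mice were used. Ca2+ retention capacity was taken as the amount of Ca2+ needed to open the pore. Mitochondria were treated across a concentration range of test compound or solvent, and results were expressed as the compound-to-solvent CRC ratio. Values are the average ± SEM of ≥4 experiments.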

[3] = system: mitochondrial permeability transition pore (PTP); assay: CRC assay in CyPD-null mouse liver mitochondria; type: biochemical
How it was run: as §1

[4] = system: mitochondrial permeability transition pore (PTP); assay: CRC of permeabilized HeLa cells; type: cell-based, human
How it was run: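 Ca2+ retention capacity was measured in permeabilized HeLa cells, 0.8 million cells per condition. The test compound was applied across a concentration range. Results are expressed as the compound-to-solvent CRC ratio, average ± SEM of ≥4 experiments.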

[5] = aqueous solubility in 1xPBS; type: physicochemical
[6] = chemical stability with 5x DTT; type: physicochemical
aqueous stability = type: physicochemical
[7] = plasma protein binding, human; type: in vitro ADME
[8] = plasma protein binding, mouse; type: in vitro ADME
plasma stability, human = type: in vitro ADME
plasma stability, mouse = type: in vitro ADME
PAMPA permeability = type: in vitro ADME; conditions: Pe
BBB PAMPA permeability = type: in vitro ADME; conditions: pH 7.4
[9] = hepatic microsome stability, human; type: in vitro ADME; conditions: liver microsomes, hepatic microsome stability (% remaining after 1 h)
[10] = hepatic microsome stability, mouse; type: in vitro ADME; conditions: liver microsomes, hepatic microsome stability (% remaining after 1 h)
[11] = toxicity towards Fa2N-4 immortalized human hepatocytes; type: cell-based; conditions: human, Fa2N-4 immortalized hepatocytes
[12] = system: Fa2N-4 immortalized human hepatocytes; assay: as above; type: cell-based
[13] = system: isolated mouse liver mitochondria; assay: mitochondrial respiration in isolated mouse liver mitochondria; type: biochemical
How it was run: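 Isolated mouse liver mitochondria were treated with the test compound or solvent, and respiration was measured. Results are expressed as respiratory control ratio, reflecting the capacity to generate ATP. Values are the average ± SEM of ≥4 experiments.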

HeLa cells [14] = assay: oxygen-consumption rate of intact HeLa cells; type: cell-based, human; conditions: ≤ 10 μM
HeLa cells [15] = assay: HeLa cell proliferation after 24-hour treatment; type: cell-based, human; conditions: ≤ 10 μM
How it was run: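 HeLa cells were treated with the test compound at the indicated concentrations for 24 hours, and proliferation was then assessed. Values are the average ± SEM of ≥4 experiments.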

O=C(Nc1ccc(CN2CCCCC2)cc1)c1cc(Cl)cc(OCc2ccccc2)c1 [Compound 4, 3-(benzyloxy)-5-chloro-N-(4-(piperidin-1-ylmethyl)phenyl)benzamide]
EC50 [1]: 0.28 ± 0.024 µM | EC50 (IMM potential): 24.5 ± 1.12 µM | CRC/CRC0 at 12.5 μM ([2]; 12.5 μM, compound-to-solvent CRC ratio): 19.5 ± 1.7 | maximum CRC ratio relative to CsA-treated mitochondria [2]: about 4 times | increase in CRC in CyPD-null mouse liver mitochondria [3]: 7 fold | effect on CRC of permeabilized HeLa cells [4]: concentration-dependent increase | solubility ([5]; pH 5, aqueous buffer): 22.8 µg/mL and 52.5 µM | solubility ([5]; pH 6.2, aqueous buffer): 22.6 µg/mL and 52.1 µM | solubility ([5]; pH 7.4, aqueous buffer): 0.64 µg/mL and 1.5 µM | chemical stability with 5× DTT, % parent remaining after 8 h [6]: 91% | aqueous stability (1:1 PBS/acetonitrile), % parent remaining after 48 h (aqueous stability): 93.4% | fraction unbound at 1 μM [7]: 0.008 | fraction unbound at 10 μM [7]: 0.008 | fraction unbound at 1 μM [8]: 0.007 | fraction unbound at 10 μM [8]: 0.017 | remaining at 3 h (plasma stability, human): 39% | remaining at 3 h (plasma stability, mouse): 35% | Papp (PAMPA permeability; Donor pH 5.0, Acceptor pH 7.4): 1300 ×10⁻⁶ cm/s | Papp (PAMPA permeability; Donor pH 6.2, Acceptor pH 7.4): 1340 ×10⁻⁶ cm/s | Papp (BBB PAMPA permeability): 113 ×10⁻⁶ cm/s | remaining at 1 h ([9]; +NADPH): 61% | remaining at 1 h ([9]; -NADPH): 67% | remaining at 1 h ([10]; +NADPH): 30% | remaining at 1 h ([10]; -NADPH): 74% | CC50 [11]: 32 µM | selectivity, Fa2N-4 LC50 compared to mitochondrial swelling EC50 [12]: 114 fold | effect on ATP synthesis ([13]; 5 μM): no effect | respiratory control ratios, FCCP-stimulated and oligomycin-sensitive respiration ([13]; ≤ 10 μM, isolated mouse liver mitochondria): No significant differences | FCCP-stimulated and oligomycin-sensitive respiration (OCR) (HeLa cells [14]): No significant differences | effect on HeLa cell proliferation (HeLa cells [15]): no effect
